Source: PubChem
An excerpt weighted towards active compounds, which were near 2.6% of everything screened.
Rad51 HR inh = blocks human Rad51 in homologous recombination; Q06609; inhibition, % at 10 µM; hRad51 DNA strand exchange, fluorescence dequenching; 200,000 compounds, 0.085% hits;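 active means inhibition above 40% at the single screening dose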;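 further: 0% = DMSO control wells and 100% = blanks with heterologous ssDNA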
Target sequence (Q06609 whole entry, looked up): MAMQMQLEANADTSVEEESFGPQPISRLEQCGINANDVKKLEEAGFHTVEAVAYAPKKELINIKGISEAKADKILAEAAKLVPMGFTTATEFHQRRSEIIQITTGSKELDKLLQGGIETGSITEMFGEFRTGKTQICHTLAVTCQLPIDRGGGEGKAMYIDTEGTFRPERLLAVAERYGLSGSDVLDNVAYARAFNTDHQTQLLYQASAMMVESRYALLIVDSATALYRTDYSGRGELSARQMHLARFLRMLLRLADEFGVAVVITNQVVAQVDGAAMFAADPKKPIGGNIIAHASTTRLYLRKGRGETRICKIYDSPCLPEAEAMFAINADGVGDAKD
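Material: human Rad51–ssDNA filaments; Probe or stimulus: labelled 47-mer dsDNA for strand exchange; Doses: single 10 µM dose; Incubation: 37 °C 15-min filament assembly, 30-min compound preincubation, 15-min exchange; Technique: FRET fluorescence dequenching, excitation 485 nm, emission 520 nm; Measure: Fluorescence-based percent inhibition, control- and blank-normalised; Benchmarks: plate control and blank wells.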
Cl transport mod = KCC2 (human) Cl- transport modulation; 190,000 compounds, 2.2% hits; AID 1456; B-score of Tl+ flux slope (higher = more flux/activation; lower = inhibition) at 10 µM; KCC2 cells, thallium flux FluoZin-2 fluorescence;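 active means thallium flux slope and its plate-corrected score both differing from the plate sample mean at a set confidence after two filtering rounds, in either direction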;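 further: slope of fluorescence scaled to starting intensity during 10 to 20 s after thallium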
CHT inh = inhibitors of human choline transporter CHT. Q9GZV3. CHT-expressing cells, membrane potential dye, choline response; stronger effect = lower value. B-score at 10 µM. 310,000 compounds, 0.86% hits. AID 488975;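 active means B-score over 3 SD under the library average, and starting fluorescence ratio not unusually high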;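 further: choline stimulus applied at its EC90 after an EC20 pre-addition; B-score computed on integrated fluorescence ratio after choline addition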
CHT allo act = human CHT allosteric activation; Q9GZV3; CHT-expressing cells, membrane potential dye, choline EC20; stronger effect = higher value; LV-AA mutant CHT in HEK293 cells; B-score at 10 µM; 310,000 compounds, 0.49% hits; AID 488977;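 active means initial fluorescence not abnormally high and integrated response B-score, plate-corrected, over 3 SD above library mean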
The depositor's hits bear a star; i = inactive; nt = no result shown.

SMILES | Rad51 HR inh | Cl transport mod | CHT inh | CHT allo act
CCOc1ccc(CNC(=O)CCS(=O)(=O)Cc2cccc(Cl)c2)cc1OC | 41* | -1.1 | i | i
O=C(CN1CCN(Cc2ccccc2)CC1)N1CCCc2ccccc21 | nt | nt | i | i
O=C(Nc1ccccc1C(=O)O)c1cccc(NC(=O)c2ccc(Br)o2)c1 | -5 | -3.2* | i | i
CCOC(=O)N1CCN(C(=S)Nc2ccc3nc(N4CCN(CC)CC4)cc(C)c3c2)CC1 | 9 | 0.025 | -8.3* | i
CCOC(=O)N1CCC(NC(=O)Cn2ncc3c4ccccc4n(C)c3c2=O)CC1 | -5 | -2.6* | nt | nt
Cc1nn(-c2nc3ccccc3[nH]2)c(=O)c2ccccc12 | -2 | -0.2 | i | i
O=C(O)CCNS(=O)(=O)c1ccc2ccccc2c1 | nt | 1.1 | i | i
COc1ccc(N(C)S(=O)(=O)c2cccc(C(=O)NC3CCCC3)c2)cc1 | 7 | -0.77 | i | i
COc1ccc(OC)c(C(=O)COC(=O)c2c(OC)cccc2OC)c1 | -2 | 0.74 | i | i
Cc1ccc(CNC(=O)CSc2c3c(nc4ccc(Cl)cc24)CCCC3)o1 | 1 | 4.8* | i | i
COc1ccccc1/C=C/C(=O)NC(=S)N(C)C1CCCCC1 | -3 | 9.8* | i | i
CN(Cc1ccccc1)C(=S)NC(=O)c1cccs1 | nt | nt | i | i
COC/C=C/C1=CC2=CC(=O)C(C)(O)C(=O)C2=CO1 (stereo not drawn) | -2 | nt | i | i
Fc1ccc(-c2ccnc(=S)[nH]2)cc1 | -2 | nt | i | i
CC(C)c1ccc(CCNC(=O)CSC(=S)N2CCCC2)cc1 | nt | nt | i | i
C=CCN(CC=C)C(=S)NC(=O)c1ccc(-c2ccccc2)cc1 | 4 | 31* | i | i
CCCCNC(=S)NCC(c1ccccc1)c1c[nH]c2ccccc12 (stereo not drawn) | nt | nt | i | i
Cc1ccc(C2c3c(oc4ccc(Cl)cc4c3=O)C(=O)N2CCCN2CCOCC2)o1 (stereo not drawn) | -8 | 6.6* | i | i
CC(C)OC(=O)c1c(NS(=O)(=O)c2ccccc2)sc2c1CCCC2 | -4 | 23* | i | i
CCOc1ccc2nc(/N=C/c3c(C)[nH]n(-c4ccc(C)cc4)c3=O)sc2c1 | nt | 69* | i | i
O=C(NC(=S)N1CCN(c2ccc(Cl)cc2[N+](=O)[O-])CC1)c1cccs1 | 0 | 71* | i | i
COc1ccc(OCC(=O)NNC(=O)C(=O)Nc2ccc(C)cc2)cc1 | 8 | 22* | i | i
C=CCN(CC=C)C(=S)NC(=O)c1ccc(C)c(Br)c1 | nt | 45* | i | i
CC(C)CCNC(=S)Nc1ccc(F)cc1 | -9 | 1.3 | i | i
COc1ccccc1CNC(=O)CN1C(=O)COc2ccc(S(=O)(=O)NC3CCCC3)cc21 | nt | nt | i | i
SMILES | Rad51 HR inh | Cl transport mod | CHT inh | CHT allo act
O=[N+]([O-])c1ccc(N(CC(O)CN2CCCCC2)S(=O)(=O)c2ccccc2)cc1 (stereo not drawn) | nt | nt | i | i
C/C(=N/NC(=O)c1cc2ccccc2cc1O)C1C(=O)c2ccccc2C1=O | -21 | -2.8* | i | i
CCCCn1nnc(NC(=S)NC(=O)c2ccc(-c3cccc(Cl)c3Cl)o2)n1 | -3 | 34* | i | i
CCOC(=O)c1cc2c(=O)n3ccccc3nc2n(CCCOC)c1=NC(C)=O | nt | 0.29 | i | 13*
CC(C)c1ccccc1NC(=S)N1CCN(Cc2ccc3c(c2)OCO3)CC1 | 48* | -0.52 | i | i
CCOC(=O)C1=C(C)N=c2s/c(=C\c3ccc(OCC(=O)O)cc3)c(=O)n2C1c1ccccc1 (stereo not drawn) | nt | nt | i | i
CCn1c(SCC(=O)NCC2CCCO2)nnc1-c1ccc(S(=O)(=O)N2CCN(C)CC2)cc1 (stereo not drawn) | -2 | 1.2 | i | i
Cc1cc(C)c(C)c(S(=O)(=O)NCc2ccc(C(=O)N3CCOCC3)cc2)c1C | nt | nt | i | i
COc1ccc(C(C)NC(=S)NC2CCCC2)cc1OC (stereo not drawn) | 2 | 0.57 | i | i
O=C1C(NS(=O)(=O)c2cccs2)=C(N2CCN(Cc3ccccc3)CC2)C(=O)c2ccccc21 | nt | -1.7 | -5.5* | i
CC(=O)c1ccc(OCC(O)CN(C)CCOc2ccc(Br)cc2)cc1 (stereo not drawn) | nt | nt | i | i
C=CCNC(=S)Nc1sc2c(c1C(=O)OCC)CC(C(C)C)OC2 (stereo not drawn) | -6 | 32* | i | i
Cc1ccc(C2/C(=C(\O)c3ccc4c(c3)OCCO4)C(=O)C(=O)N2CCCN(C)C)o1 (stereo not drawn) | 94* | nt | nt | nt
CN(C)CCNC(=O)c1csc(Nc2cccc3ccccc23)n1 | nt | nt | -9.9* | i
O=C(Nc1ccccc1Cl)c1cc2ccccc2o/c1=N\O | nt | nt | i | i
O=C(OCn1ncc(Br)c(Br)c1=O)c1ccc(F)cc1 | 3 | -4.7* | -6.5* | i
CNc1ccccc1C(C)(C)c1ccn[nH]1 | 10 | 0.88 | i | i
CC(C)(C)C(=O)NC1CC2CCCC(C1)N2C(=O)Nc1ccc(Cl)cc1 (stereo not drawn) | nt | nt | i | i
Cc1ccc(C2=NNC3(CCOC(C)(C)C3)S2)cc1 (stereo not drawn) | -1 | 25* | i | i
COc1c(F)c(F)cc2c(=O)c(C(=O)O)cn(C3CC3)c12 | nt | nt | i | i
Cc1sc2nc(C3CC3)nc(SCC(=O)N3CCc4ccccc4C3)c2c1C | -2 | -0.57 | i | i
CCN(CC)CCCN(C(=O)c1ccccc1C)c1nc(-c2ccc(OC)cc2)cs1 | nt | nt | i | i
Cc1cc(C)c2[nH]c(=S)cc(C)c2c1 | -1 | 31* | i | i
O=C(COc1ccccc1)NNC(=S)NC(=O)c1ccc(Cl)cc1Cl | 1 | 22* | i | i
Fc1cccc2sc(Nc3nc4cc5c(cc4s3)OCO5)nc12 | 3 | 23* | i | i
SMILES | Rad51 HR inh | Cl transport mod | CHT inh | CHT allo act
COc1nnc(-c2ccc(N3CCCCC3)c(NC(=O)C3CCCCC3)c2)c2ccccc12 | nt | 0.4 | i | i
CC1=NN(c2ccccc2)C(=O)C1C=Nc1ccccc1O (stereo not drawn) | -11 | 1 | -5.2* | i
O=C(O)CCN1C(=O)S/C(=C\c2cccnc2)C1=O | -5 | 0.43 | i | i
COC(=O)c1ccccc1S(=O)(=O)NNC(=O)c1ccccc1-n1cccc1 | nt | nt | i | i
CCN1CCN(c2nc3c(c(=O)n(C)c(=O)n3C)n2CCSc2nccc(C)n2)CC1 | 4 | nt | -7.5* | i
CC(/C=N/n1c(-c2ccco2)n[nH]c1=S)=C\c1ccccc1 | 7 | 13* | i | i
Cc1ccc(C(=O)Nc2nc(-c3ccccc3)c(-c3ccccc3)o2)cc1 | 7 | 31* | i | i
